From the EternaBench riboswitch data

System: MS2 coat protein
Assay: apparent Kd, MS2 coat protein; higher = weaker binding; RNA-MaP array; theophylline 2 mM where present
How it was run: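 The apparent Kd comes from binding curves fitted cluster by cluster, filtered, and summarised as a median. Those curves followed SNAP-549-labelled MS2 coat protein from 0.7 or 1.5 nM, doubling to 3 µM, on Illumina sequencing-chip clusters where stalled E. coli RNA polymerase had transcribed the designs, without and then with constant ligand. The buffer was 100 mM Tris-HCl pH 7.5, 80 mM KCl, 4 mM MgCl2, BSA, DTT, yeast tRNA and Tween-20, and green signal was normalised to red-channel RNA signal and control-cluster median Fmax.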

[1] = designed as: ON switch for theophylline, no ligand
[2] = ligand present: theophylline, designed as: ON switch for theophylline
[3] = designed as: OFF switch for theophylline, no ligand
[4] = ligand present: theophylline, designed as: OFF switch for theophylline

Row | Sequence | apparent Kd [1] | apparent Kd [2] | apparent Kd [3] | apparent Kd [4]
1 | AAAAUAAAUAAAACACGUAACAUGAAGGAUACCAGACCGGAAACGGUCCCUUGGCAGCCUCUACAUGAGGAUCACCCAUGUCGUG | 0.238 µM | 0.0309 µM | – | –
2 | AACAUGAGGAUCACCCAUGUAUUGGGUGAUACCAGCCUGAAUAAUGGCCCUUGGCAGCACCGCGCUAACUUUAUGUCUGCGAAAC | 0.127 µM | 0.138 µM | – | –
3 | AACCGAGGCUAUCCUCUACGACUAUGUGAUACCAGAAUAAUUUUAUUCCCUUGGCAGCAUGACAUGAGGAUCACCCAUGUCUCUU | 0.0392 µM | 0.0582 µM | – | –
4 | AAGCUGCCAAGAACAUGGGUGAAAUGUGAUACCAGCUAGGAAACUAGCCCUUGGCAGCACAUGAGGAUCACCCAUGUAAUAAUAA | – | – | 0.352 µM | 0.0937 µM
5 | AAUAACAUGAGGAUCACCCAUGUAAAAGAUACCAGAGUGAUGAUCCUCCCUUGGCAGCUUAAAACGCUAUUGGAAACAAUAGCGA | 0.0805 µM | 0.168 µM | – | –
6 | AAUAAGCAGCUGCCUUCCUCAUGAGCAGAUACCAGCUAGGAAACUAGCCCUUGGCAGCUGCAACAUGAGGAUCACCCAUGUAAUA | – | – | 0.0658 µM | 0.073 µM
7 | AAUAAGUAUCUGCUAGGUGAUCCAGCAGAUACCAGCUAGGAAACUAGCCCUUGGCAGCUGCAACAUGAGGAUCACCCAUGUAAUA | – | – | 0.444 µM | 0.228 µM
8 | AAUAUAAGUGUAAUUAUAUGUAUCUCUGAUACCAGACUCUCAUGUGUCCCUUGGCAGCAGUUACAUGAGGAUCACCCAUGUAUUA | 0.103 µM | 0.0319 µM | – | –
9 | ACAAGUCCUCAUGAUACCAGCGAUGAGACAAAGUCUCAACAUGAGGAUCACCCAUGUACUCGCCCUUGGCAGCAUACGGUUUUUG | 0.415 µM | 0.0436 µM | – | –
10 | ACACCGAAAGGUGCAUUUACCUUAUCAGAUACCAGACUUUACGUUGUCCCUUGGCAGCUGUAUCACAUGAGGAUCACCCAUGUUG | 0.0155 µM | 0.0165 µM | – | –
11 | ACAUGAAGAUUAAUCGUGGGCAUACUCGAUACCAGUAUUUUAACCUACCCUUGGCAGCGACAUGAGGAUCACCCAUGUGAGAUGA | – | – | 0.0216 µM | 0.0289 µM
12 | ACAUGAGGAUCACCCAUGUUCCUCAUUGAUACCAGUGAAUUUAGACGCCCUUGGCAGCGAGUUUUUUUAUAAGAUGUUUUUUUUU | – | – | 0.545 µM | 1.11 µM
13 | ACAUGAGGAUCACCCAUGUUCCUCGCCGAUACCAGUGAAGAAUUACGCCCUUGGCAGCGGAAAGAGUAUUUUGGAGAUGAGGUAC | – | – | 0.0698 µM | 0.0835 µM
14 | ACGACGCAUAGUGAUACCAGCACAACAUGAGGAUCACCCAUGUCACAUAUGUUGUAAUAAUGCCCUUGGCAGCACUAUGCGUCAG | 0.052 µM | 0.0873 µM | – | –
15 | ACGACGCAUAGUGAUACCAGUAGAACAUGAGGAUCACCCAUGUCUGUGACGCACAAACUCUGCCCUUGGCAGCACUAUGCGUCAG | 0.0108 µM | 0.0174 µM | – | –
16 | ACGAUAGGACAUGAGGAUCACCCAUGUGAUACCAGCCUGGAAACAGGCCCUUGGCAGCACAAAUACUCCAGAAACCUAUCGAAAA | – | – | 0.258 µM | 0.417 µM
17 | ACGUCACGUUUACUCGUGGUUUCGAUCGAUACCAGUAGCGAGAGUUACCCUUGGCAGCGACAUGAGGAUCACCCAUGUACGAAGA | – | – | 0.0135 µM | 0.0184 µM
18 | ACUUGGUGGUGAUCCCUGCCAAGAGGUGAUACCAGCAUCGAAAGAUGCCCUUGGCAGCACCAACAUGAGGAUCACCCAUGUAAUA | 0.156 µM | 0.157 µM | – | –
19 | AGCAUACAUUCUGAUACCAGAGACAUGAGGAUCACCCAUGUCCGAUCGUCCUGCCUCAGACUCCCUUGGCAGCAGGAUGUGUGCU | – | – | 0.0139 µM | 0.0334 µM
20 | AGUGUUAUAACUGAUACCAGACCUUUGCUUAUACAUGAGGAUCACCCAUGUAAAAUGGCUGUCCCUUGGCAGCAGAGAAUACACA | 0.046 µM | 0.0165 µM | – | –
21 | AGUGUUAUAACUGAUACCAGACUCUCAUGUUUACAUGAGGAUCACCCAUGUUAUUUCUUUGUCCCUUGGCAGCAGAAUUUACACA | 0.317 µM | 0.0493 µM | – | –
22 | AUAACAUGAGGAUCACCCAUGUAAGCAGAUACCAGCUAGGAAACUAGCCCUUGGCAGCUGCAAUCCUCAUGUAUUGCAGCUGCAA | – | – | 0.0157 µM | 0.0362 µM
23 | AUACCUAAUGAGUCGUGUAACUUUUCAGAUACCAGACUUUUCGUUGUCCCUUGGCAGCUGUUUUACAUGAGGAUCACCCAUGUUG | – | – | 0.0159 µM | 0.0381 µM
24 | AUACCUAUUGAGUCGUGUUUCUAUUCAGAUACCAGACUUUUCGUUGUCCCUUGGCAGCUGUUUUACAUGAGGAUCACCCAUGUUG | – | – | 0.015 µM | 0.0175 µM
25 | AUAUGAUCAUAUGAUACCAGAAAUGGUAUUCCUUUGUUUCUUACAUGAGGAUCACCCAUGUUCCCUUGGCAGCAUAUGAUCAUAU | – | – | 0.187 µM | 0.251 µM
